PG9 binder = binds the HIV-1 gp120 antibody PG9 | TR-FRET gp120-PG9 antibody binding | inhibition, % at 6.7 µM | 0.43% of 360,000 active; in the data active means inhibition above about 8.5%
TAG inh = inhibitors of triacylglycerol accumulation; AID 651582; inhibition, % at 12.5 µM; H9c2 cells, Nile Red lipid (TAG) fluorescence; cells loaded with 200 µM oleic acid; 0.66% of 230,000 active;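 active means pattern-corrected inhibition of lipid staining of at least 50% with the nuclear-stain viability signal not falling by more than 50%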;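 further: 0% = DMSO wells and 100% = triacsin C control wells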
beta cell repl = MIN6 beta-cell proliferation induction. MIN6 cells proliferation, ATPlite luminescence, 48 h; cells starved in 0.2% serum; 100% = growth in 10% serum. proliferation, % at 10 µM. 0.29% of 330,000 active. AID 2380;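 active means compounds whose signal lies at least 3.5 SD above the mean of all wells on their plate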;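 further: 0% = DMSO-treated cells in low-serum medium and 100% = 10% serum control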
hiPSC survival = enhancers of human iPSC single-cell survival | hiPSC single-cell survival, ATPlite luminescence; 100% = ROCK inhibitor wells, 0% = DMSO | survival enhancement, % at 20 µM | 0.044% of 360,000 active; in the data active means survival enhancement above about 18%;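 further: cells exposed to compounds for 16 hours before the ATP read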
T cruzi repl = T. cruzi replication inhibition; AID 1885; T. cruzi beta-gal in NIH3T3, luminescence, 90 h; 1.4% of 300,000 active; inhibition, % (concentration not given with the values);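 active means mean inhibition across valid replicates above about 55%, limit read from the data; inconclusive means mean below that limit but half or more replicates reach it; inactive means mean below it, under half of replicates reach it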;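 further: signal also drops with host cell toxicity which is not excluded here; 0% = plate median of DMSO wells and 100% = zero luminescence signal; higher percent means less beta-gal luminescence so fewer parasites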
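Incubation – ≥90 h infection period, 3 h prior cell attachment · System – NIH/3T3 fibroblasts plus reporter T. cruzi · Doses – compound pinned at 50 nL/well, DMSO · Read-out basis – percent inhibition of parasite-derived β-gal signal · Signal – luminescent β-galactosidase signal after 60 min lysis · Also added – 5000 T. cruzi trypomastigotes/well · Medium – Low-serum DMEM with 2% FBS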
NR1D1 modulator = Rev-erb alpha (human) modulation | P20393 | Rev-erbα–FITC-DNA binding, fluorescence polarization, 90 min | activity, % at 10 µM | 0.79% of 370,000 active;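 active means activity above about 14%, limit read from the data; passing the limit was not always enough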;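 further: 0% = DMSO wells with 35 nM protein and 100% = DMSO wells with 750 nM protein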
Target sequence (P20393 whole entry, looked up): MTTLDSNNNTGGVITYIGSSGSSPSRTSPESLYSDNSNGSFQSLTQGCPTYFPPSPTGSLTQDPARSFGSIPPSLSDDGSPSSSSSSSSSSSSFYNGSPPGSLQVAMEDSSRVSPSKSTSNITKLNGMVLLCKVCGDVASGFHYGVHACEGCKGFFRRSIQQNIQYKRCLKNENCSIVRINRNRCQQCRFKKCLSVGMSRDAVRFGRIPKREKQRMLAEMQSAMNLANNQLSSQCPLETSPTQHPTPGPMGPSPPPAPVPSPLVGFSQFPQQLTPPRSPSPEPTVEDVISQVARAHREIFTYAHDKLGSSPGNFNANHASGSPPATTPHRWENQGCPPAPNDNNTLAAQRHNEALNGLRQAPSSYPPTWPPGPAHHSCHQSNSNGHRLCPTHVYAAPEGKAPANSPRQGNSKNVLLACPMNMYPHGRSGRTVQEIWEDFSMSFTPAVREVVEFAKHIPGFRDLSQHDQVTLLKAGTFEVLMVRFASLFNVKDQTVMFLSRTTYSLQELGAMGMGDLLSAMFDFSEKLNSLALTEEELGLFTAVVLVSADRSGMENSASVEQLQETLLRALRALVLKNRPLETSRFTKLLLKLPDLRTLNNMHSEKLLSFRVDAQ
TAG conf = confirmation of triacylglycerol accumulation inhibitors | shares compounds with TAG inh | H9c2 lipid accumulation, Nile Red fluorescence; cells loaded with 200 µM oleic acid | inhibition, % at 12.5 µM | 71% of 990 active | AID 651629;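 active means mean inhibition across replicates of 40% or more; inactive means mean inhibition below 40%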;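 further: plate controls were DMSO only wells for no effect and Triacsin C treated wells for full effect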
* hit, by the source's call; u = inconclusive; x = no result given; ! = not active in a repeat. Shown are actives, neighbours in structure and some others; about 2.9% of the full set was active somewhere.

SMILES | PG9 binder | TAG inh | beta cell repl | hiPSC survival | T cruzi repl | NR1D1 modulator | TAG conf
C/C=C(/C)C(=O)Nc1cccc(C2=NOC3(C2)C[C@H](C(N)=O)N(C(=O)COc2ccc(Cl)cc2)C3)c1 (stereo partly specified) | -1 | -1 | -2 | 0 | -10 | 0 | x
Cc1ccc(-c2nn(CC(=O)NC(C)c3ccccc3)c(=O)c3ccccc23)cc1 (stereo unspecified) | -4 | 31 | -4 | -1 | 14 | 0 | x
CC(=O)Oc1ccc(S(=O)(=O)c2ccc(OC(C)=O)cc2)cc1 | 2 | 65* | 4 | 0 | x | 2 | 2
COc1ccc(CCNS(=O)(=O)c2ccc(N3CCCC3=O)cc2)cc1 | 1 | 6 | -2 | 1 | -26 | -5 | x
COc1ccc(CNC(=O)Nc2nc(C(N)Cc3ccc(Cl)cc3)cs2)cc1 (stereo unspecified) | -1 | 50* | x | -5 | x | -2 | 59*
OCCCn1c(C2CCCN2c2nc(-c3ccc(Cl)cc3)cs2)nc2cc(Cl)c(N3CCCCC3)cc21 (stereo unspecified) | 1 | 62* | -8 | 1 | -3 | 1 | 56*
COc1cc(C2C(C#N)=C(N)Oc3cc4c(cc32)OCO4)cc(OC)c1OC (stereo unspecified) | 1 | 51* | -5 | -1 | 25 | 1 | 71*
C[C@H](O)C#Cc1ccc2c(c1)O[C@@H](CN(C)Cc1ccc(-c3ccccc3)cc1)[C@H](C)CN([C@@H](C)CO)S2(=O)=O | -3 | 64* | x | -2 | x | -3 | 66*
CC1=C(C(=O)OCc2ccccc2)C(c2ccccc2Br)NC(=O)N1 (stereo unspecified) | -2 | 1 | -3 | -1 | 0 | 3 | x
Nc1cc2c(cc1Br)[nH]c(=O)c1ccccc12 | -2 | 77* | x | 4 | x | 13 | 62*
O=c1c2ccccc2[nH]c(=S)n1C1CCCCC1 | 2 | 4 | -1 | -2 | -36 | 4 | x
COc1cc2c3c(c1)c(C1=NC(=S)NC1=O)c(O)n3C(C)(C)C=C2C | -2 | 83* | -1 | 1 | 7 | -6 | 66*
COc1cnn(-c2ccc(C)cc2)c(=O)c1Cl | -2 | -7 | -2 | 2 | -15 | -2 | x
CCOc1cc(CNC(C)(C)C)ccc1OCC(=O)Nc1cccc(C(F)(F)F)c1 | 0 | 52* | -6 | 0 | 12 | 4 | 63*
COc1ccccc1NS(=O)(=O)c1cc(NC(=O)/C=C/c2cccs2)ccc1N1CCOCC1 | -1 | 54* | -4 | -2 | 27 | -1 | 32
CCc1cc2c3c(c1)C1(C(=O)N3C(C)(C)C=C2C)C(C#N)=C(N)Oc2[nH]c(=O)[nH]c(=O)c21 (stereo unspecified) | 1 | 51* | -5 | -1 | 11 | 1 | 49*
COc1ncccc1-c1cc2nc(NCCNC(C)=O)n(C)c(=O)c2s1 | -1 | 18 | x | 4 | x | 3 | x
COC(=O)c1c(NC(=S)NN2CCN(C)CC2)sc2c1CCC(C)C2 (stereo unspecified) | 2 | 65* | -7 | -4 | 31 | -2 | 84*
Cc1ccc(S(=O)(=O)N2CCC(C(=O)OCC(=O)NC3(C#N)CCCCC3)CC2)cc1C | -1 | 8 | 0 | 0 | -10 | -5 | x
COc1ccc(NC(=O)C2CCCN(C(=O)NC3CCCCC3)C2)cc1OC (stereo unspecified) | -1 | 22 | -2 | 6 | -5 | 7 | x
COc1ccc(OC)c(NS(=O)(=O)c2ccc(N3CCCC3=O)cc2)c1 | -3 | 57* | -4 | -1 | 2 | -2 | 42*
COc1ccc(-c2cc(C(F)F)n3ncc(C(=O)Nc4cccc(S(=O)(=O)N5CCOCC5)c4)c3n2)cc1 | -2 | 58* | 0 | 0 | 54 | -2 | 50*
COc1cc(/C=C(\C#N)C(=O)Nc2ccccc2F)ccc1OCCN1CCOCC1 | -2 | -12 | -3 | 0 | 2 | 0 | x
COc1cc(NC(=O)c2nccnc2N)cc(C(=O)Nc2cccc(C(F)(F)F)c2)c1 | -2 | 61*! | -2 | -1 | 4 | 3 | 35
COc1ccccc1CNC(=O)CN1C(=O)NC(c2ccccc2)(c2ccc(C)c(C)c2)C1=O (stereo unspecified) | -2 | 54* | -7 | 0 | x | -3 | 36
SMILES | PG9 binder | TAG inh | beta cell repl | hiPSC survival | T cruzi repl | NR1D1 modulator | TAG conf
O=C(/C=C/c1cccc(F)c1)OCC(=O)N1CCc2ccccc21 | 2 | 15 | -4 | 0 | x | -5 | x
CCN(CC)C(=O)c1[nH]cnc1C(=O)N[C@@H](C)c1ccccc1 | 0 | 1 | -1 | 4 | x | -3 | x
COCCCn1c(C(=O)Nc2ccc3c(c2)OCO3)cc2c(=O)n3cccc(C)c3nc21 | 0 | 69* | x | -1 | x | -22 | 28
Cc1ccc(NC(=S)N(CCCN2CCCC2)Cc2cccn2Cc2ccc(Cl)cc2)cc1Cl | -1 | 78* | -6 | 0 | 43 | 1 | 93*
CN(C)CCNC=C(C(=O)Nc1ccc(Cl)cc1Cl)C(=O)Nc1ccc(Cl)cc1Cl | 0 | 102* | -4 | -1 | 29 | 10 | 92*
C[C@@H]1CN([C@H](C)CO)C(=O)c2cccc(NC(=O)Nc3ccc(C(F)(F)F)cc3)c2O[C@H]1CN(C)S(=O)(=O)c1cccs1 | -1 | 71* | -6 | -2 | x | -1 | 63*
S=C(Nc1ccccc1Cl)N(Cc1cccnc1)Cc1ccco1 | 0 | -4 | -2 | 0 | 38 | -5 | x
CCC(C)n1ncn(-c2ccc(N3CCN(c4ccc(O)cc4)CC3)cc2)c1=O (stereo unspecified) | -4 | x | 0 | -2 | -17 | 4 | x
CCn1nc(C(=O)Nc2ccc(S(=O)(=O)Nc3ncccn3)cc2)c2ccccc2c1=O | -2 | 1 | -3 | 1 | -12 | -4 | x
NC(=O)c1ccc(O)c2ncccc12 | x | x | x | x | x | 0 | x
CC(C)(C)N1C(=O)[C@H]2[C@@H](c3ccc(Br)cc3)N3C(=O)N(c4ccccc4)C(=O)[C@@]3(Cc3ccccc3)[C@H]2C1=O | 0 | x | -7 | 1 | -5 | -1 | x
O=C(CC1C[C@H](C(=O)N2CCCCC2)[C@@]2(CCc3ccccc3)c3[nH]c4ccccc4c3CCN2C1=O)NCc1cccc(C(F)(F)F)c1 (stereo partly specified) | 1 | 91* | -5 | -3 | x | 1 | 88*
CCc1nnc(NS(=O)(=O)c2ccc(NS(=O)(=O)c3ccccc3[N+](=O)[O-])cc2)s1 | -2 | x | -4 | 0 | -13 | -1 | x
COc1cccc(/C=N/NC(=O)c2cc3c(OC)ccc(OC)c3[nH]2)c1O | -12 | x | -4 | 1 | 7 | 6 | x
CC(=O)N1c2ccc(S(=O)(=O)N(C)CC(=O)NC3CCCCC3C)cc2CC1C (stereo unspecified) | x | x | 3 | 0 | -7 | x | x
CC(=O)c1ccc(Nc2ccc([N+](=O)[O-])c3nonc23)cc1 | -13 | x | -2 | 4 | -8 | 11 | x
COc1ccccc1N1CCN(C(=O)c2cccc3c(=O)c(C)c(-c4ccccc4)oc23)CC1 | -1 | x | -1 | 4 | 19 | 5 | x
Nc1ccccc1Nc1cccc(C(F)(F)F)c1 | 0 | 68* | -3 | -2 | -38 | -3 | 74*
CC(=O)N1CCN(CCN2C(C)=CC(=C(C#N)C#N)C=C2C)CC1 | -1 | -3 | -4 | 0 | -9 | 5 | x

Screening results: PubChem, several laboratories
